# Sampled rows, rich in hits. Any-hit rate of the full collection: about 9.8%.
# Lmaj promast = reduces viability of Leishmania major promastigotes. inhibition, % at 10 µM. 200,000 compounds, 9% hits. resazurin fluorescence viability; in the data active = inhibition above about 50%;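 also: promastigotes grown with compound for 44 hours at 28 °C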
# WT yeast gro inh = growth inhibition of WT yeast, mitochondrial fusion screen | inhibition, % at 10 µM | AID 1362 | 190,000 compounds, 2.1% hits | mitochondrial fusion phenotypic screen, WT strain; in the data active = inhibition above about 58%; tested in S. cerevisiae
# PMI activator = phosphomannose isomerase (human) activation. P34949. purified human PMI, coupled resazurin fluorescence, 20 min; active compounds read high; 1 = vehicle control, 0 substrate-free wells. activation factor at 20 µM. 190,000 compounds, 0.005% hits. AID 1214;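 active = activation factor of 2 or more at 20 µM, relative to plate controls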
# Target sequence (P34949 whole entry, looked up): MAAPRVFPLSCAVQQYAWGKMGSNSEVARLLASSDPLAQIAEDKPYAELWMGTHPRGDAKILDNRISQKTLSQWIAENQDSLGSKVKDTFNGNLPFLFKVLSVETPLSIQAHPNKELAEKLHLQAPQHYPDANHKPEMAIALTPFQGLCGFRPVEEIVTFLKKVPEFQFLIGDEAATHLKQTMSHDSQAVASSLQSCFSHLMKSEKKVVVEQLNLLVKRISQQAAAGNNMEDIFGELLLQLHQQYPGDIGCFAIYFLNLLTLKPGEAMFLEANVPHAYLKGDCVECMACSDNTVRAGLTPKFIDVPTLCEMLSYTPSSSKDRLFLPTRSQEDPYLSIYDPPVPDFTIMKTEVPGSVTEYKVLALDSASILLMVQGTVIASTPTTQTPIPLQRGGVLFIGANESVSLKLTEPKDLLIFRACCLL
# Rad51 HR inh = Rad51 (human) homologous recombination inhibition. hRad51 DNA strand exchange, fluorescence dequenching. inhibition, % at 10 µM. 200,000 compounds, 0.085% hits;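 active = inhibition above 40% at the single screening dose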;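 also: 0% = DMSO control wells and 100% = blanks with heterologous ssDNA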
#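 Read-out basis: percent inhibition relative to plate controls and blanks / Assay system: human Rad51 nucleoprotein filaments preassembled on unlabelled ssDNA / Timing: filaments 15 min 37 °C, then compound 30 min / Control set: per-plate controls and blanks / Technique: fluorescence dequenching at 485/520 nm / Compound: 10 µM final, single point / Also added: Fluorescein- and BHQ1-tagged 47-mer duplex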
# m-calpain inh = inhibitors of pig calpain II. 220,000 compounds, 0.37% hits. AID 1236. purified calpain II, fluorogenic peptide substrate, 30 min. inhibition, % at 16 µM;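 active = inhibition above about 50%, limit read from the data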
# PMI act hi M6P = increases human PMI activity with near-saturating mannose 6-phosphate | P34949 | coupled PMI enzyme assay, resazurin fluorescence, 20 min; active compounds read high; 1 = untreated enzyme, 0 = substrate-free blank | activation factor at 20 µM | 190,000 compounds, 0.34% hits;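 active = activation factor of 2 or more at 20 µM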
#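 Test system: Human PMI in coupled enzyme assay | Input: 15 ng/mL PMI | Medium: HEPES-buffered pH 7.4 with magnesium and detergent | Compound: One concentration, 20 µM, in 1% DMSO | Incubation: Enzyme reaction with compound 20 min at room temperature | Detection: Diaphorase-driven resazurin-to-resorufin fluorescence, excitation 544, emission 590 nm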
# Starred values were filed as active, the others as inactive; i = inactive; / = not tested or not shown.
SMILES,Lmaj promast,WT yeast gro inh,PMI activator,Rad51 HR inh,m-calpain inh,PMI act hi M6P
O=C1CCCC/C1=N\Nc1ccc(OCc2ccccc2)cc1,4,54,1.7,14,19,2.5*
COc1ccc2nc(SCC(=O)Nc3cc(OC)c(OC)cc3C(=O)O)c(C)cc2c1,-4,-5,1,13,-42,1
COc1cc(C=C(c2nc3ccccc3s2)c2nc3ccccc3s2)ccc1O,97*,55,0.8,/,-60,0.7
C=C(C(=O)c1ccccc1)C(C)CC(=O)c1ccccc1 (stereo not drawn),86*,-22,0.8,5,-8,0.9
CC(C)(C)C(=O)NCCCc1nc2ccccc2n1CCCOc1ccc(Cl)cc1,20,-2,0.9,-15,-43,1
O=C(c1ccco1)N1CCN(C(=O)c2ccc(COc3ccc4c(c3)CCC4)o2)CC1,83*,20,0.9,9,-13,1
CCCCCn1c(=O)c2ccccc2n2c(CCl)nnc12,87*,-16,1.2,14,-15,1
CCOc1cc(/C=C/c2cc(C(=O)O)c3ccccc3n2)ccc1OC,-5,-5,1.2,-5,-12,1
COc1ccc(-c2csc(NC(=O)COc3ccc(N(C)S(=O)(=O)c4ccc(C)cc4)cc3)n2)cc1,95*,-5,0.6,-2,-25,0.9
CCC(=O)N1CCc2cc(Br)cc(S(=O)(=O)NCCN3CCCCC3C)c21 (stereo not drawn),92*,-2,0.9,-3,-11,1
O=C1CSC(c2ccccc2F)N1c1cc(Cl)ccc1O (stereo not drawn),1,-3,0.9,0,21,0.9
CCCc1cc2c(=O)c(-c3ccc4c(c3)OCCO4)c(C)oc2cc1OS(C)(=O)=O,99*,-7,0.8,-2,13,0.9
CC(C)(C)c1cnnn1-c1ccc(C=O)cc1,3,-4,1,-4,0,1
CC1CCN(C(=S)c2cn(Cc3cccc(F)c3)c3ccccc23)CC1,67*,71*,0.8,7,41,0.9
O=C(NCCc1ccccn1)c1cc(-c2cccc3ccccc23)nc2ccccc12,11,-3,0.9,-9,-37,1
COc1ccc(OC)c(NC(=O)c2cc3n(n2)C(C(F)(F)F)CC(c2ccc4c(c2)OCO4)N3)c1 (stereo not drawn),27,/,0.8,-2,/,0.8
CCCc1ccc(C(=O)NNc2cccc(C)c2)cc1,/,/,/,22,12,/
Cc1cc(C)c2[nH]c(=O)c(CN(Cc3ccc4c(c3)OCO4)Cc3nnnn3C3CCCC3)cc2c1,88*,35,0.8,-1,-72,0.9
CCC1(CC)NC(=O)N(CC(=O)OCC(=O)Nc2sccc2C#N)C1=O,3,5,1,/,-4,1
CCOc1cc(S(=O)(=O)N(Cc2ccccc2)Cc2ccccc2)c(OCC)cc1-n1cnnn1,92*,11,0.9,/,10,0.9
Clc1ccc(C[n+]2cc(-c3ccccc3)n3c2CCCCC3)c(Cl)c1,100*,17,0.9,-6,36,0.9
N=C1c2ccccc2CN1NC(=O)COc1ccc(Cl)cc1,0,-7,1.4,0,-21,1.3
Cc1ccc(NC(=S)N2CCN(CCN3C(=O)c4cccc5cccc(c45)C3=O)CC2)cc1,100*,6,1,-6,19,1.1
O=C(N/N=C/c1ccccc1[N+](=O)[O-])c1ccc2c(c1)OCCO2,/,/,/,6,-1,/
COc1ccc(CCNC(=S)NCCc2c[nH]c3ccccc23)cc1,91*,-6,0.9,-3,11,0.9
SMILES,Lmaj promast,WT yeast gro inh,PMI activator,Rad51 HR inh,m-calpain inh,PMI act hi M6P
Cc1ccc(Cn2ccc(NC(=O)c3cc(CC(C)C)on3)n2)cc1,35,19,0.8,5,3,0.7
CC(C)CCNC(=S)Nc1ccccc1F,52*,-3,1.1,2,-15,1.1
O=C(CSCc1ccccc1)NCCCN1CCOCC1,18,-2,1,2,10,1
Cc1cc(Cl)ccc1OCC(=O)N1CCCN(C(=O)COc2ccc(Cl)cc2C)CC1,92*,73*,1,2,17,1
CCOC(=O)c1cn2nc(Oc3cccc(C(F)(F)F)c3)ccc2n1,/,/,/,-3,-64,/
CCc1cccc(NC(=O)c2cc(OC)c(OC)c(OC)c2)c1,11,10,1,-2,0,1
CCN1CCN(C(=S)c2ccc(Br)cc2)CC1,85*,-21,1.2,-2,-2,1.1
CCOC(=O)c1c(C)c(-c2ccccc2)n(CC(=O)NCCCN(CC)CC)c1C,51*,0,1,-1,-13,1
CCC1CCCCN1C(=O)c1cc(-c2ccc(Cl)c(Cl)c2)on1 (stereo not drawn),-5,74*,0.9,-5,45,0.8
COc1ccc2nc(SCC(=O)N3CCCCC3)c(C#N)cc2c1,58*,-8,1,10,-47,0.9
C=CCNc1nc(=S)[nH]c2cc(OC)c(OC)cc12,2,-6,1,2,12,1
CCCCN1C2=NCCCN2c2ccccc21,19,6,1,2,-22,1
O=C1C(=O)c2ccc(-c3ccccc3)cc2-c2ccccc21,100*,78,1.2,-5,-1,0.9
Cc1ccc(S(=O)(=O)c2nc(Nc3nccs3)sc2Cl)cc1,-3,62*,0.9,-16,-49,0.9
CCNC(=S)N1CCC(C(N)=O)CC1,/,/,/,-10,-15,/
CC1CC(C)CN(CCCNC(=O)c2csc3c2CCCC3)C1 (stereo not drawn),93*,21,0.9,-4,3,0.9
C=CCN1C(=O)C(O)(CC(=O)c2ccc(OC)cc2OC)c2cc(Br)ccc21 (stereo not drawn),74*,7,1,14,15,0.9
COc1ccc(NC(=S)NNc2ccc(S(=O)(=O)Nc3ccccc3C(=O)O)cc2[N+](=O)[O-])cc1,/,/,/,/,6,/
COc1ccc(N(C(=O)c2ccn[nH]2)C(C(=O)NC(C)(C)C)c2ccc(F)cc2)cc1 (stereo not drawn),81*,-26,1,-1,-19,1
Cc1onc(-c2c(F)cccc2Cl)c1C(=O)Nc1cccc(S(=O)(=O)NCc2ccco2)c1,18,-17,1,6,-41,1
CCCn1c(SCC(=O)NC(=O)NC(C)(C)C)n[nH]c1=O,-6,13,1,-5,28,0.9
Nc1nn(-c2ccccc2)nc1C(=O)OCc1ccccc1F,17,16,0.9,3,i,0.9
